Reference: ChEMBL document CHEMBL1806372, “Cytotoxic ring A-modified steroid analogues derived from Grundmann's ketone” (Eur J Med Chem, 2011)
Active and inactive are the calls of the source. The calls are words filed in the database; no cut-off is given here.

Experiments:
Type in all cases: functional
SK-MEL-2 = assay: Growth inhibition of human SK-MEL-2 cells assessed as cell growth at 10^-5 M after 48 hrs by sulforhodamine B assay; settings: SK-MEL-2, 48 h, read-out: Activity
In short: (§1)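 NCI-60 single high-dose screen run under the NCI protocol. Cells were incubated with compound at 10^-5 M for 48 h. The end point was determined by sulforhodamine B protein staining. Results are reported as percent growth of treated cells relative to untreated control cells.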

HOP-62 = assay: Growth inhibition of human HOP62 cells assessed as cell growth at 10^-5 M after 48 hrs by sulforhodamine B assay; settings: HOP-62, 48 h, read-out: Activity
In short: (§2)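 NCI 60-cell panel single high-dose screen: compound applied at 10^-5 M for 48 h, endpoint by sulforhodamine B protein-binding dye. Values reported as growth percent of treated cells relative to untreated control cells.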

BT-549 = assay: Growth inhibition of human BT549 cells assessed as cell growth at 10^-5 M after 48 hrs by sulforhodamine B assay; settings: BT-549, 48 h, read-out: Activity; in short: as §2
Staphylococcus equorum = assay: Antibacterial activity against Staphylococcus equorum assessed as zone of inhibition at 5 uL and 32 degC after 36 hrs at by disk diffusion method
In short: (§3)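 Disc diffusion on AC agar, each strain spread evenly over the medium; test compounds given as 1% (w/v) DMSO solutions. Plates covered and incubated 36 h at 32 °C, then the diameter of the zone of inhibited growth measured in mm. Tetracycline served as antibacterial reference.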

SK-OV-3 = assay: Growth inhibition of human SKOV3 cells assessed as cell growth at 10^-5 M after 48 hrs by sulforhodamine B assay; settings: SK-OV-3, 48 h, read-out: Activity
In short: (§4)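 NCI 60-cell panel single-dose screen under the NCI protocol. Cells are exposed to compound at one concentration (10^-5 M) for 48 h. The end point is protein staining with sulforhodamine B. Each line is reported as percent growth of treated cells relative to untreated control cells.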

MDA-MB-468 = assay: Growth inhibition of human MDA-MB-468 cells assessed as cell growth at 10^-5 M after 48 hrs by sulforhodamine B assay; settings: MDA-MB-468, 48 h, read-out: Activity; in short: as §1
UACC-257 = assay: Growth inhibition of human UACC257 cells assessed as cell growth at 10^-5 M after 48 hrs by sulforhodamine B assay; settings: UACC-257, 48 h, read-out: Activity; in short: as §4
Escherichia coli = assay: Antibacterial activity against Escherichia coli assessed as zone of inhibition at 5 uL and 32 degC after 36 hrs by disk diffusion method; in short: as §3
CCRF-CEM = assay: Growth inhibition of human CCRF-CEM cells assessed as cell growth at 10^-5 M after 48 hrs by sulforhodamine B assay; settings: read-out: Activity; in short: as §2
TK-10 = assay: Growth inhibition of human TK10 cells assessed as cell growth at 10^-5 M after 48 hrs by sulforhodamine B assay; settings: TK-10, 48 h, read-out: Activity; in short: as §4
HCC 2998 = assay: Growth inhibition of human HCC2998 cells assessed as cell growth at 10^-5 M after 48 hrs by sulforhodamine B assay; settings: HCC 2998, 48 h, read-out: Activity; in short: as §2
OVCAR-5 = assay: Growth inhibition of human OVCAR5 cells assessed as cell growth at 10^-5 M after 48 hrs by sulforhodamine B assay; settings: OVCAR-5, 48 h, read-out: Activity; in short: as §1
CAKI-1 = assay: Growth inhibition of human Caki1 cells assessed as cell growth at 10^-5 M after 48 hrs by sulforhodamine B assay; settings: CAKI-1, 48 h, read-out: Activity; in short: as §2
NCI-H322M = assay: Growth inhibition of human NCI-H322M cells assessed as cell growth at 10^-5 M after 48 hrs by sulforhodamine B assay; settings: read-out: Activity; in short: as §1
SF-295 = assay: Growth inhibition of human SF295 cells assessed as cell growth at 10^-5 M after 48 hrs by sulforhodamine B assay; settings: SF-295, 48 h, read-out: Activity; in short: as §1
K562 = assay: Growth inhibition of human K562 cells assessed as cell growth at 10^-5 M after 48 hrs by sulforhodamine B assay; settings: K562, 48 h, read-out: Activity; in short: as §2
HOP-92 = assay: Growth inhibition of human HOP92 cells assessed as cell growth at 10^-5 M after 48 hrs by sulforhodamine B assay; settings: HOP-92, 48 h, read-out: Activity; in short: as §2
OVCAR-8 = assay: Growth inhibition of human OVCAR8 cells assessed as cell growth at 10^-5 M after 48 hrs by sulforhodamine B assay; settings: OVCAR-8, 48 h, read-out: Activity; in short: as §1
NCI-H522 = assay: Growth inhibition of human NCI-H522 cells assessed as cell growth at 10^-5 M after 48 hrs by sulforhodamine B assay; settings: NCI-H522, 48 h, read-out: Activity; in short: as §1
KM12 = assay: Growth inhibition of human KM12 cells assessed as cell growth at 10^-5 M after 48 hrs by sulforhodamine B assay; settings: KM12, 48 h, read-out: Activity; in short: as §2
M14 = assay: Growth inhibition of human M14 cells assessed as cell growth at 10^-5 M after 48 hrs by sulforhodamine B assay; settings: M14, 48 h, read-out: Activity; in short: as §1
COLO 205 = assay: Growth inhibition of human COLO205 cells assessed as cell growth at 10^-5 M after 48 hrs by sulforhodamine B assay; settings: COLO 205, 48 h, read-out: Activity; in short: as §2
[1] = Antifungal activity against Hyphopichia burtonii assessed as zone of inhibition at 5 uL and 28 degC after 36 hrs by disk diffusion method
In short: (§5)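 Agar disc diffusion with the test compound applied as a 1% (w/v) DMSO solution. Yeasts were grown on AC agar and Aspergillus niger on potato dextrose broth agar, each strain spread evenly. Plates were covered and kept 36 h at 28 °C, and the inhibition zone diameter was read in mm. Clotrimazole served as reference.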

786-0 = assay: Growth inhibition of human 786-0 cells assessed as cell growth at 10^-5 M after 48 hrs by sulforhodamine B assay; settings: 786-0, 48 h, read-out: Activity; in short: as §2
SN12C = assay: Growth inhibition of human SN12C cells assessed as cell growth at 10^-5 M after 48 hrs by sulforhodamine B assay; settings: read-out: Activity; in short: as §4
SK-MEL-5 = assay: Growth inhibition of human SK-MEL-5 cells assessed as cell growth at 10^-5 M after 48 hrs by sulforhodamine B assay; settings: SK-MEL-5, 48 h, read-out: Activity; in short: as §4
SF-539 = assay: Growth inhibition of human SF539 cells assessed as cell growth at 10^-5 M after 48 hrs by sulforhodamine B assay; settings: SF-539, 48 h, read-out: Activity; in short: as §1
NCI-H460 = assay: Growth inhibition of human NCI-H460 cells assessed as cell growth at 10^-5 M after 48 hrs by sulforhodamine B assay; settings: NCI-H460, 48 h, read-out: Activity; in short: as §1
[2] = Growth inhibition of human Hs 578T cells assessed as cell growth at 10^-5 M after 48 hrs by sulforhodamine B assay; settings: read-out: Activity; in short: as §2
Aspergillus niger = assay: Antifungal activity against Aspergillus niger assessed as zone of inhibition at 5 uL and 28 degC after 36 hrs by disk diffusion method; in short: as §5

## CC(C)CCC[C@@H](C)[C@H]1CC[C@H]2[C@@H]3CCN4C(=O)CCC(=O)N4[C@@H]3CC[C@]12C
SK-MEL-2
  growth at 10 µM: 114%
HOP-62
  growth at 10 µM: 87.7%
BT-549
  growth at 10 µM: 84.7%
Staphylococcus equorum
  diameter of the inhibition zone (DIZ): 9 mm
SK-OV-3
  growth at 10 µM: 99.3%
MDA-MB-468
  growth at 10 µM: 122%
UACC-257
  growth at 10 µM: 76.2%
Escherichia coli
  diameter of the inhibition zone (DIZ): 11 mm
CCRF-CEM
  growth at 10 µM: 87.4%
TK-10
  growth at 10 µM: 108%
HCC 2998
  growth at 10 µM: 86.6%
OVCAR-5
  growth at 10 µM: 91.5%
CAKI-1
  growth at 10 µM: 73.5%
NCI-H322M
  growth at 10 µM: 117%
SF-295
  growth at 10 µM: 88.6%
K562
  growth at 10 µM: 91%
HOP-92
  growth at 10 µM: 77.5%
OVCAR-8
  growth at 10 µM: 93.5%
NCI-H522
  growth at 10 µM: 80.2%
KM12
  growth at 10 µM: 105%
M14
  growth at 10 µM: 90.5%
COLO 205
  growth at 10 µM: 90.3%
[1]
  inhibition zone (IZ): 15 mm
786-0
  growth at 10 µM: 83.8%
SN12C
  growth at 10 µM: 88%
SK-MEL-5
  growth at 10 µM: 96.4%
SF-539
  growth at 10 µM: 104%
NCI-H460
  growth at 10 µM: 107%
[2]
  growth at 10 µM: 97%
Aspergillus niger
  diameter of the inhibition zone (DIZ): inactive

## CC(C)CCC[C@@H](C)[C@H]1CC[C@H]2C3=CCn4c(=O)ccc(=O)n4[C@@H]3CC[C@]12C
SK-MEL-2
  growth at 10 µM: -93%
HOP-62
  growth at 10 µM: -93.3%
BT-549
  growth at 10 µM: -30.9%
Staphylococcus equorum
  diameter of the inhibition zone (DIZ): inactive
SK-OV-3
  growth at 10 µM: -100%
MDA-MB-468
  growth at 10 µM: -49%
UACC-257
  growth at 10 µM: -97.5%
Escherichia coli
  diameter of the inhibition zone (DIZ): inactive
CCRF-CEM
  growth at 10 µM: -2.44%
TK-10
  growth at 10 µM: -83.1%
HCC 2998
  growth at 10 µM: -100%
OVCAR-5
  growth at 10 µM: -84.3%
CAKI-1
  growth at 10 µM: -91.6%
NCI-H322M
  growth at 10 µM: -55.3%
SF-295
  growth at 10 µM: -99.5%
K562
  growth at 10 µM: -40%
HOP-92
  growth at 10 µM: -94%
OVCAR-8
  growth at 10 µM: -39.7%
NCI-H522
  growth at 10 µM: -66.1%
KM12
  growth at 10 µM: -65.5%
M14
  growth at 10 µM: -87.1%
COLO 205
  growth at 10 µM: -93.1%
[1]
  inhibition zone (IZ): 10 mm
786-0
  growth at 10 µM: -100%
SN12C
  growth at 10 µM: -97.7%
SK-MEL-5
  growth at 10 µM: -79.3%
SF-539
  growth at 10 µM: -96.8%
NCI-H460
  growth at 10 µM: -89.9%
[2]
  growth at 10 µM: -12.2%
Aspergillus niger
  diameter of the inhibition zone (DIZ): inactive

## CC(C)CCC[C@@H](C)[C@H]1CC[C@H]2C3=CC[C@@H]4C(=O)C=CC(=O)[C@@H]4[C@@H]3CC[C@]12C
SK-MEL-2
  growth at 10 µM: 41.9%
HOP-62
  growth at 10 µM: 12.1%
BT-549
  growth at 10 µM: -1.63%
Staphylococcus equorum
  diameter of the inhibition zone (DIZ): inactive
SK-OV-3
  growth at 10 µM: 10.5%
MDA-MB-468
  growth at 10 µM: 2.69%
UACC-257
  growth at 10 µM: 28.7%
Escherichia coli
  diameter of the inhibition zone (DIZ): inactive
CCRF-CEM
  growth at 10 µM: 17%
TK-10
  growth at 10 µM: -36.6%
HCC 2998
  growth at 10 µM: -75.5%
OVCAR-5
  growth at 10 µM: 7.74%
CAKI-1
  growth at 10 µM: -56.3%
NCI-H322M
  growth at 10 µM: 42.6%
SF-295
  growth at 10 µM: -25.6%
K562
  growth at 10 µM: 9.94%
HOP-92
  growth at 10 µM: -28.9%
OVCAR-8
  growth at 10 µM: 0.17%
NCI-H522
  growth at 10 µM: -46.1%
KM12
  growth at 10 µM: -10.1%
M14
  growth at 10 µM: 5.05%
COLO 205
  growth at 10 µM: 12.4%
[1]
  diameter of the inhibition zone (DIZ): inactive
786-0
  growth at 10 µM: -5.66%
SN12C
  growth at 10 µM: 20.1%
SK-MEL-5
  growth at 10 µM: -3.37%
SF-539
  growth at 10 µM: 38.2%
NCI-H460
  growth at 10 µM: 2.88%
[2]
  growth at 10 µM: 8.12%
Aspergillus niger
  diameter of the inhibition zone (DIZ): inactive
